Source: publication PMC7962621 (Cell, 2019)

How the values were obtained:
[1] = tested on: CD4 T cells from DQ8+ T1D subjects; experiment: CFSE proliferation assay with immobilized peptide/DQ8 complexes, T1D subjects; assay type: cell-based, human; conditions: peptide-loaded DQ8 immobilized (10 μM), 7 days, CFSElow CD4 T cells; n = 3
Procedure, shortened: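 Freshly isolated PBMCs were washed in warm PBS and labelled with 1 μM CFSE for 1–2 min at 37 °C, then quenched with chilled medium. Thrombin-cleaved, CLIP-free DQ8 monomers (0.5 μM) were loaded with peptide (100 μM) for 72 h at 37 °C in pH 5.5 citrate phosphate buffer, then immobilized in wells. Unstimulated cells served as negative control and anti-CD3/CD28 as positive control.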

[2] = relative to native insulin; ref Wang et al., 2018; cited from earlier work
DQ8 = conditions: two registers placing nonacidic residues at P1 and P9; background statement; cited from earlier work

Substance	Stimulation of CD4 T cells from DQ8+ T1D subjects [1]	Fold potency vs native insulin B:9–23 [2]	Binding of insulin B:9–23 peptide to DQ8 (DQ8)
CARQRFWSGPLFDYW [h-Id]	no significant responses		
SHLVEALYLVCGEEG [mimotope]		100 fold	
SHLVEELYLVAGEEG [superagonist]		about 1,000 fold	
native insulin: insulin B:9–23 peptide SHLVEALYLVCGERG	no significant responses		binds poorly to DQ8
